Screening data: PubChem, several laboratories
NR1D1 modulator: Rev-erb alpha (human) modulation; AID 1259318; Rev-erbα–FITC-DNA binding, fluorescence polarization, 90 min; activity, % at 10 µM; P20393; hit rate 0.79% among 370,000;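 active = activity above about 14%, limit read from the data; passing the limit was not always enough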
NR2E3 ag-1: agonists of human nuclear receptor NR2E3; inhibition of corepressor binding, % at 4.78 µM; hit rate 0.12% among 320,000; Q9Y5X4; GST-NR2E3/biotin-RetCOR TR-FRET, 1536-well;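 active = percent inhibition above the cutoff of mean plus 3 SD of all tested compounds, set per screening campaign, cut at about 20% in these data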
Target sequence (Q9Y5X4 whole entry, looked up): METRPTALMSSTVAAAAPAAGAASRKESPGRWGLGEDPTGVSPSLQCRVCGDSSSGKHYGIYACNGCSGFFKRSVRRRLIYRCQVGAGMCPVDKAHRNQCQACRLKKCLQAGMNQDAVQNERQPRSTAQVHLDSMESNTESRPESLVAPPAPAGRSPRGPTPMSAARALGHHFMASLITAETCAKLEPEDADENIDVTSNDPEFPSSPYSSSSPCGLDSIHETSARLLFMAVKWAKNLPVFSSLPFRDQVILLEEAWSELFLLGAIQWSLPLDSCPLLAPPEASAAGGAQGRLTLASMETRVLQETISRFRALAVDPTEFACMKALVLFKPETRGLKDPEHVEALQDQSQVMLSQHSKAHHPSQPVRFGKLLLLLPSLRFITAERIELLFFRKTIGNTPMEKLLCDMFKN
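system = GST-tagged NR2E3 plus biotinylated RetCOR corepressor | input = 1.35 nM GST-NR2E3 | also added = 7 nM biotin-RetCOR | schedule = 5 h incubation at 4 °C | measured by = TR-FRET with europium anti-GST and streptavidin-D2, 340 nm excitation | read-out = percent loss of FRET ratio relative to control wells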
PG9 binder: binds the HIV-1 gp120 antibody PG9; TR-FRET gp120-PG9 antibody binding; inhibition, % at 6.7 µM; hit rate 0.43% among 360,000; in the data active = inhibition above about 8.5%
NR2E3 ag-2: agonists of human NR2E3 nuclear receptor | CHO-S Gal4-NCOR/VP16-NR2E3 two-hybrid, luciferase | inhibition of corepressor binding, % at 3.98 µM | hit rate 0.35% among 360,000 | AID 602229;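 active = inhibition above the mean of all tested compounds plus 3 SD, cut at about 70% in these data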;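 note: higher means lower luciferase signal from less NR2E3 corepressor binding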
rCAG binder: molecules binding r(CAG) RNA repeats. r(CAG) RNA repeat, TO-PRO-1 dye displacement fluorescence. inhibition, % at 3 µM. hit rate 1.3% among 370,000. AID 651821;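 active = inhibition above the plate cutoff, the mean of all test compounds on that plate plus 3 SD, cut at about 35% in these data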;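 note: higher means more dye released from RNA so lower well fluorescence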
NR1D1 mod conf: Rev-erb alpha (human) modulation, hit confirmation; hit rate 61% among 3,000; shares compounds with NR1D1 modulator; activation, % at 25 µM; Rev-erb alpha FITC-DNA binding, fluorescence polarization, 90 min; AID 1259319;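 active = activation at or above a set limit, or at least 3 SD above the negative control mean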
RORg counter: RORgamma DNA-binding activity, dose-response counter-screen | shares compounds with NR1D1 modulator | purified RORgamma protein-FITC-DNA binding, fluorescence polarization | IC50, µM | hit rate 8% among 910 | AID 1259320;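 active = Compounds whose fitted half-maximal concentration for disrupting protein-DNA binding is below 10 micromolar; the record names Rev-erb in its text, so the target is in doubt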
Large screens that a line does not name were inactive (follow-up assays come after a bar, where shown). Most compounds without a hit are left out; they make up all but 2.6% or so of the library.

COC(=O)[C@]12C[C@H](CC(=O)N3CCOCC3)C(=O)N(Cc3ccccc3)C1=C[C@H](C1CCCC1)O[C@@H]2C	none (no result: NR2E3 ag-1, NR2E3 ag-2)
Cc1ccc(C)c(-n2c(-c3ccc(Br)cc3)csc2=NC(=O)c2ccccc2F)c1	NR1D1 modulator 38 | NR1D1 mod conf 49 | RORg counter inactive
CC(=O)Oc1ccc(/C=N\NC(=O)c2cc3c(ccc4ccccc43)o2)cc1	NR1D1 modulator 33 | NR1D1 mod conf 33 | RORg counter inactive
CC1CCN(S(=O)(=O)c2ccc3nc(N4CCN(c5ccccc5)CC4)ccc3c2)CC1	NR1D1 modulator 92 (no result: NR2E3 ag-2) | NR1D1 mod conf 57 | RORg counter inactive
C=CCn1cc(/C=C/c2cc[n+](C)cc2)c2ccccc21	NR1D1 modulator 168 | NR1D1 mod conf 143 | RORg counter inactive
O=Cc1sc(Nc2ccccc2)nc1Cl	none
O=C(CSc1nnc2scc(-c3ccccc3)n12)Nc1nsc(-c2ccc(Cl)cc2)n1	NR1D1 modulator 31 | NR1D1 mod conf inactive
N#Cc1ccc(CN2CCN(C(=O)c3cc(C4CC4)nn3-c3ccccc3)CC2)cc1	none
Cn1c2ccccc2n2c(=O)c(Cl)c(-c3ccccc3)c(C#N)c12	NR1D1 modulator 41 | NR1D1 mod conf 33 | RORg counter inactive
COc1cccc(C(=O)n2ccc3ccc(-c4ccc5ccn(Cc6ccc(C#N)cc6)c5c4)cc32)c1	NR1D1 modulator 48 (no result: NR2E3 ag-1, PG9 binder, NR2E3 ag-2) | NR1D1 mod conf inactive
CCn1c2ccccc2c2cc(NC(=O)CSc3nnc(-c4ccc(OC)cc4)n3N)ccc21	none
CC(C(=O)N1CCc2ccccc21)N1CCN(S(=O)(=O)c2ccc(C(F)(F)F)cc2)CC1 (stereo not given)	NR1D1 modulator 17 | NR1D1 mod conf inactive
O=S(=O)(c1ccc2nc(N3CCN(c4ccccc4F)CC3)ccc2c1)N1CCCCC1	NR1D1 modulator 41 | NR1D1 mod conf 31 | RORg counter inactive
CCCCNc1cccc2c1S(=O)(=O)N[C@@H](Cc1ccccc1)CO2	none (no result: NR2E3 ag-1, NR2E3 ag-2)
Cc1c(C(=O)OCC(=O)Nc2ccc(S(N)(=O)=O)cc2)oc2c1ccc1ccccc12	NR1D1 modulator 16 | NR1D1 mod conf inactive
COc1cc([C@@H]2CC=C(C(=O)O)[C@H](c3ccccc3F)N2S(=O)(=O)c2ccc(C)cc2)cc(OC)c1OC	none
O=C(CCCN1C(=O)/C(=C\c2cccs2)SC1=S)Nc1ccc(O)cc1	none
Cc1ccc(NS(=O)(=O)c2ccc3c(c2)OCCCO3)cc1S(=O)(=O)N1CCOCC1	none
COC(=O)c1c(-c2ccccc2)csc1NC1=NS(=O)(=O)c2ccccc21	NR1D1 modulator 31 | NR1D1 mod conf inactive
C[C@H](O)[C@@H]1C(=O)N2CCc3ccc(-c4ccccc4)cc3[C@@H]2C[C@@H]1N(C)C(=O)Nc1cc(Cl)cc(Cl)c1	none (no result: NR2E3 ag-1)
Cc1noc(NS(=O)(=O)c2ccc(NC(=O)CSc3nc4c(cc3C#N)CCC4)cc2)c1C	none
CC(=O)[C@H]1CCC2C3C[C@H](C)C4=CC(=O)CC[C@]4(C)C3[C@@H](O)C[C@@]21C (stereo not given in full)	none (no result: NR2E3 ag-1, PG9 binder, NR2E3 ag-2, rCAG binder)
COc1cccc(C(=O)n2ccc3ccc(-c4ccc5ccn(C(=O)c6cccc(OC)c6)c5c4)cc32)c1	NR1D1 modulator 44 (no result: NR2E3 ag-1, PG9 binder, NR2E3 ag-2) | NR1D1 mod conf 85 | RORg counter inactive
COc1ccc(-c2cc(=O)oc3c(C)c(OCC(=O)Nc4cccnc4)ccc23)cc1	NR1D1 modulator 28 | NR1D1 mod conf inactive
Cc1cccc(N=[N+]([O-])c2cccc(C)n2)n1	none (no result: NR2E3 ag-1)
CC1CCCN(c2ccc([N+](=O)[O-])s2)C1 (stereo not given)	NR1D1 modulator 31 (no result: NR2E3 ag-1) | NR1D1 mod conf inactive
O=S(=O)(c1ccc2nc(N3CCN(c4ccc(F)cc4)CC3)ccc2c1)N1CCCCC1	NR1D1 modulator 37 | NR1D1 mod conf 27
O=C(NC1CCCN(c2ccc(C(F)(F)F)cn2)C1)c1cc(Cl)ccc1F (stereo not given)	NR1D1 modulator 20 | NR1D1 mod conf inactive
Cc1ccc(C(=O)/C=C/N(C)C)o1	none
COc1cccc(C(=O)c2cc3cc(Cl)ccc3[nH]2)c1	NR1D1 modulator 20 | NR1D1 mod conf inactive
COc1ccc(NC(=O)c2cc3sccc3n2Cc2ccc(F)cc2)cc1OC	none
CC(=O)c1cccc(NC(=O)CCn2c(=S)oc3ccccc32)c1	NR1D1 modulator 29 | NR1D1 mod conf inactive
CCC(=O)N[C@@H]1CC[C@@H](CCNC(=O)Nc2ccc(F)cc2)O[C@@H]1CO	none (no result: NR2E3 ag-1, NR2E3 ag-2)
COc1ccc(OC)c(CNS(=O)(=O)c2ccccc2Br)c1	none (no result: NR2E3 ag-1, NR2E3 ag-2)
Cc1cnn(-c2ccc3nnc(-c4ccc(Cl)cc4)n3n2)c1	NR1D1 modulator 22 | NR1D1 mod conf 27
CC1CCN(S(=O)(=O)c2ccc3ccccc3c2)CC1	none
O=C(NCCN1CCOCC1)c1cccs1	none
COc1ccc(NC(=S)Nc2cc(S(=O)(=O)N3CCCCC3)ccc2OC)cc1	none (no result: NR1D1 modulator, PG9 binder, NR2E3 ag-2, rCAG binder)
Oc1ccc2ccccc2c1N=Nc1ccccc1F	NR1D1 modulator 19 | NR1D1 mod conf inactive
CCn1cc(/C=C/c2cc[n+](C)cc2)c2ccccc21	NR1D1 modulator 179 | NR1D1 mod conf 160 | RORg counter inactive
CCOC(=O)C1CCN(C(c2cc3ccc(C)c(C)c3[nH]c2=O)c2nnnn2C2CCCCC2)CC1 (stereo not given)	NR1D1 modulator 69 | NR1D1 mod conf 97
CCCCc1nc2sc3c(SCCN(C)C)ncnc3c2c2c1CCC2	NR1D1 modulator 31 | NR1D1 mod conf 47 | RORg counter inactive
CCCCCc1ccc(-c2cn(Cc3ccc(C(=O)c4ccccc4)cc3)nn2)cc1	none
Cc1cc(O)c2c(CN3CCN(Cc4ccccc4)CC3)cc(=O)oc2c1	none
COc1ccc2c(C)cc(SCC(=O)Nc3ccc(Cl)cn3)nc2c1	NR1D1 modulator 55 | NR1D1 mod conf inactive
COc1cccc(C(=O)n2ccc3ccc(-c4ccc5ccn(Cc6ccccc6)c5c4)cc32)c1	NR1D1 modulator 24 (no result: NR2E3 ag-1, PG9 binder, NR2E3 ag-2) | NR1D1 mod conf 52 | RORg counter 6.8
CCOC(=O)N1CCN(c2ncnc3c2[nH]c2ccc(OC)cc23)CC1	none
COCC(=O)N1CCC2CC1c1cc(Cl)ccc12 (stereo not given)	none (no result: NR2E3 ag-1)
CCn1cc(CCC(=O)Nc2ccc(Oc3cccnc3)cc2)c2ccccc21	none (no result: NR2E3 ag-1, NR2E3 ag-2)
N#Cc1c(-c2ccccc2)nc(-c2cccnc2)[nH]c1=O	none
COc1ccc2c(C)cc(SCC(=O)NC3CCCCC3)nc2c1	NR1D1 modulator 121 (no result: NR2E3 ag-1) | NR1D1 mod conf 53 | RORg counter inactive
CCOC(=O)CNC(=O)c1cc(-c2ccccn2)nc2c(C)c(Cl)ccc12	NR1D1 modulator 19 | NR1D1 mod conf 22
COc1ccc2c(c1)c1nc3n(c(=O)c1n2CC(=O)Nc1cc(C)[nH]n1)CCS3	NR1D1 modulator 19 (no result: NR2E3 ag-2) | NR1D1 mod conf inactive
CCOC(=O)CCc1c(C)c(C#N)c2nc3ccccc3n2c1-n1ccnc1C	none
